Each block holds one compound with its values, some of them ahead of it. Active and inactive are the calls of the source. No cut-off for these calls is given here.
Tests used:
Type in all cases: cell-based
[1] = (§1) Negative allosteric modulation of GluN1a/GluN2A receptor (unknown origin) expressed in Xenopus laevis oocytes assessed as inhibition of (S)-glutamate/glycine-induced channel current at 500 nM at -70 mV holding potential by two electrode voltage clamp based electrophysiology assay relative to control TCN-201; conditions: Homo sapiens
Method in brief: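 The screen ran on GluN1a/GluN2A oocytes (0.8 ng of each rat cRNA) by room-temperature TEVC in Mg2+-free Ba2+-Ringer, pH 7.4, with (S)-glutamate/glycine activation. Compounds were at 500 nM. Inhibition was normalized to that of the reference antagonist at 500 nM, tested in the same series of experiments. n is the number of independent oocytes.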

[2] = as §1, with “200” for “500”, “potential in presence of 1 to 10 uM glycine” for “potential”, “assay” for “assay relative to control TCN-201”; conditions: Homo sapiens
Method in brief: (§2)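 Oocytes co-injected with 0.8 ng each of rat GluN1a and GluN2A cRNA were recorded by TEVC at room temperature in Mg2+-free Ba2+-Ringer, pH 7.4. Compound was fixed at 200 nM. Currents were evoked by (S)-glutamate with glycine at 1, 3, 10 and 30. There were 3 oocytes per glycine level. Mean inhibition was fitted linearly (y = a + b*x) to give intercept and slope.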

[3] = as §1, with “200” for “500”, “potential in presence of 1 to 30 uM glycine” for “potential”, “assay” for “assay relative to control TCN-201”; conditions: Homo sapiens; method in brief: as §2
[4] = (§3) Negative allosteric modulation of GluN1a/GluN2A receptor (unknown origin) expressed in Xenopus laevis oocytes assessed as inhibition of (S)-glutamate/glycine-induced channel current at -70 mV holding potential in presence of 10 uM glycine by two electrode voltage clamp based electrophysiology assay; conditions: Homo sapiens
Method in brief: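 Rat wild-type GluN1a and GluN2A cRNA (0.8 ng each) injected into defolliculated oocytes. TEVC at room temperature in Mg2+-free Ba2+-Ringer (10 mM HEPES, 90 mM NaCl, 1 mM KCl, 1.5 mM BaCl2, pH 7.4). Compound was diluted from DMSO stock into (S)-glutamate/glycine agonist solution over a 1 nM–10 range. There were 5 oocytes per concentration. The logistic fit had minimal and maximal inhibition fixed at 0% and 100%.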

[5] = Negative allosteric modulation of GluN1a/GluN2B receptor (unknown origin) expressed in Xenopus laevis oocytes assessed as inhibition of (S)-glutamate/glycine-induced channel current at 10 uM at -70 mV holding potential by two electrode voltage clamp based electrophysiology assay; conditions: Homo sapiens
Method in brief: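 For selectivity, oocytes received 0.8 ng GluN1a plus 0.8 ng GluN2B rat cRNA. TEVC was at room temperature in Mg2+-free Ba2+-Ringer, pH 7.4, with (S)-glutamate/glycine stimulation. Compounds were at 10 µM, giving 0.1% DMSO in the test solution. There were 4–5 oocytes per compound.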

[6] = species: Homo sapiens; assay: as §3, with “current at 200 nM at -70 mV” for “current at -70 mV”, “presence of 30 uM glycine” for “presence of 10 uM glycine”; method in brief: as §2
[7] = species: Homo sapiens; assay: as §3, with “current at 200 nM at -70 mV” for “current at -70 mV”, “presence of 1 to 3 uM glycine” for “presence of 10 uM glycine”; method in brief: as §2
[8] = Negative allosteric modulation of GluN1a/GluN2A receptor (unknown origin) expressed in Xenopus laevis oocytes assessed as inhibition of (S)-glutamate/glycine-induced channel current at -70 mV holding potential in presence of 3 uM glycine by two electrode voltage clamp based electrophysiology assay; conditions: Homo sapiens

- Ratio [1]: 0.44
SMILES: O=C(NNC(=O)c1ccc2ccccc2c1)c1ccc(CNS(=O)(=O)c2ccc(F)c(Cl)c2)cc1

- Ratio [1]: 0.73
SMILES: O=C(NNCc1ccccc1)c1ccc(CNS(=O)(=O)c2ccc(F)c(Cl)c2)cc1

- inhibition [2]: Active
- inhibition [3]: Active
- IC50 [4]: 222 nM
- inhibition [5]: inactive
SMILES: O=C(NNC(=O)c1cccs1)c1ccc(CNS(=O)(=O)c2cccc(Br)c2)cc1

- inhibition [2]: Active
- inhibition [3]: Active
- IC50 [4]: 216 nM
- inhibition [5]: inactive
- Ratio [1]: 1.33
SMILES: O=C(NNC(=O)c1c[nH]c2ccccc12)c1ccc(CNS(=O)(=O)c2ccc(F)c(Cl)c2)cc1

- Ratio [1]: 0.3
SMILES: O=C(O)CCC(=O)NNC(=O)c1ccc(CNS(=O)(=O)c2ccc(F)c(Cl)c2)cc1

- Ratio [1]: 1.28
SMILES: O=C(NNC(=O)c1cc2ccccc2[nH]1)c1ccc(CNS(=O)(=O)c2ccc(F)c(Cl)c2)cc1

- inhibition [2]: Active
- inhibition [3]: Active
- IC50 [4]: 198 nM
- inhibition [5]: inactive
- Ratio [1]: 1.35
SMILES: O=C(NNC(=O)c1cccs1)c1ccc(CNS(=O)(=O)c2ccc(F)c(Cl)c2)cc1

- Ratio [1]: 0.64
SMILES: O=C(Cc1ccccc1)NNC(=O)c1ccc(CNS(=O)(=O)c2ccc(F)c(Cl)c2)cc1

- inhibition [2]: Active
- inhibition [6]: Active
- IC50 [4]: 512 nM
- inhibition [7]: inactive
- inhibition [5]: inactive
SMILES: O=C(NNC(=O)c1ccc(CNS(=O)(=O)c2ccc(F)c(Cl)c2)cc1)c1ccccc1

- inhibition [2]: Active
- inhibition [3]: Active
- inhibition [6]: Active
- IC50 [8]: 198 nM
SMILES: Cc1ncc(CNC(=O)c2cnc(CNS(=O)(=O)c3ccc(F)c(F)c3)c(C)n2)s1

- Ratio [1]: 0.58
SMILES: O=C(NNC(=O)c1cc2ccccc2s1)c1ccc(CNS(=O)(=O)c2ccc(F)c(Cl)c2)cc1

- Ratio [1]: 0.92
SMILES: O=C(NNC(=O)c1ccncn1)c1ccc(CNS(=O)(=O)c2ccc(F)c(Cl)c2)cc1

- inhibition [5]: inactive
SMILES: CC(C(O)c1ccc(O)cc1)N1CCC(Cc2ccccc2)CC1 (configuration not stated)

- Ratio [1]: 1.2
SMILES: O=C(NNC(=O)c1ccc[nH]1)c1ccc(CNS(=O)(=O)c2ccc(F)c(Cl)c2)cc1

- Ratio [1]: 0.31
SMILES: O=S(=O)(NCc1ccc(-c2nnc(-c3ccccc3)o2)cc1)c1ccc(F)c(Cl)c1

- Ratio [1]: 0.58
SMILES: O=C(NNS(=O)(=O)c1ccccc1)c1ccc(CNS(=O)(=O)c2ccc(F)c(Cl)c2)cc1

- Ratio [1]: 0.52
SMILES: O=C(NNC(=O)N1CCOCC1)c1ccc(CNS(=O)(=O)c2ccc(F)c(Cl)c2)cc1

- IC50 [4]: 204 nM
SMILES: O=C(NNC(=O)c1ccc(CNS(=O)(=O)c2cccc(Br)c2)cc1)c1ccccc1

- Ratio [1]: 1.1
SMILES: O=C(NNC(=O)c1ccco1)c1ccc(CNS(=O)(=O)c2ccc(F)c(Cl)c2)cc1

— ChEMBL document CHEMBL4265927, “Systematic variation of the benzoylhydrazine moiety of the GluN2A selective NMDA receptor antagonist TCN-201” (Eur J Med Chem, 2018)
